For three molecules, Ki, EC50 and IC50 results are on record in ChEMBL document CHEMBL1240347, “MK-7009, a potent and selective inhibitor of hepatitis C virus NS3/4A protease” (Antimicrob Agents Chemother, 2010).

pEC50, pIC50, pKi: −log10 of the molar value.

The nature of assay [1]: Inhibition of Hepatitis C virus genotype 2a NS3/4A protease activity. Also on record: species or system Hepatitis C virus subtype 2a. A digest of the protocol: (§1)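 Recombinant NS3/4A protease was expressed in and purified from E. coli. Inhibition was measured by a time-resolved, internally quenched fluorescence assay at low enzyme concentration. Kis were reported.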
The subject of assay [2] is Hepatitis C virus. Briefly: Antiviral activity against Hepatitis C virus genotype 2a infected in […] cell by cell-based HCV replicon assay in presence of 10% fetal bovine serum. It is filed as functional, organism-based, Hepacivirus hominis. (In antiviral work, replicon cells carry a viral genome segment that copies itself.)
Assay [3] is described as follows: Inhibition of Hepatitis C virus genotype 1a NS3/4A protease activity. Set-up: species or system Hepatitis C virus subtype 1a. A digest of the protocol: as §1
Assay [4] relates to Hepatitis C virus. The experiment in a line: Inhibition of Hepatitis C virus genotype 1b NS3/4A protease activity. Also on record: species or system Hepatitis C virus subtype 1b. A digest of the protocol:
as §1

Assay [5] deals with Hepatitis C virus. Briefly: Antiviral activity against Hepatitis C virus genotype 1b infected in […] cell by cell-based HCV replicon assay in presence of 50% normal human serum. It is filed as functional, organism-based, Hepacivirus hominis. The method in brief: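 Stable genotype 1b (con1) replicon cell line HB1, assayed in the presence of 50% normal human serum.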
The test system of assay [6] is Hepatitis C virus. The experiment in a line: Antiviral activity against Hepatitis C virus genotype 1b infected in […] cell by cell-based HCV replicon assay in presence of 10% fetal bovine serum. The format is functional, organism-based, Hepacivirus hominis. A digest of the protocol: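 Stable genotype 1b (con1) replicon cell line HB1, assayed in medium with 10% fetal bovine serum.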

A short description of assay [7]: Inhibition of Hepatitis C virus genotype 2b NS3/4A protease activity. Set-up: species or system Hepatitis C virus subtype 2b. A digest of the protocol:
as §1

Assay [8] in a line: Cytotoxicity against […] cells. It is filed as cell-based. The settings on record: HB1.
The target of assay [9] is Procathepsin L (Homo sapiens, UniProt P07711). Briefly: Inhibition of human Cathepsin L.
The nature of assay [10]: Inhibition of human Chymotrypsin.
The target of assay [11] is Cathepsin S (Homo sapiens, UniProt P25774). The experiment in a line: Inhibition of human Cathepsin S.
The target of assay [12] is T1, Cathepsin F (Homo sapiens, UniProt Q9UBX1).
T1 sequence (Q9UBX1 whole entry): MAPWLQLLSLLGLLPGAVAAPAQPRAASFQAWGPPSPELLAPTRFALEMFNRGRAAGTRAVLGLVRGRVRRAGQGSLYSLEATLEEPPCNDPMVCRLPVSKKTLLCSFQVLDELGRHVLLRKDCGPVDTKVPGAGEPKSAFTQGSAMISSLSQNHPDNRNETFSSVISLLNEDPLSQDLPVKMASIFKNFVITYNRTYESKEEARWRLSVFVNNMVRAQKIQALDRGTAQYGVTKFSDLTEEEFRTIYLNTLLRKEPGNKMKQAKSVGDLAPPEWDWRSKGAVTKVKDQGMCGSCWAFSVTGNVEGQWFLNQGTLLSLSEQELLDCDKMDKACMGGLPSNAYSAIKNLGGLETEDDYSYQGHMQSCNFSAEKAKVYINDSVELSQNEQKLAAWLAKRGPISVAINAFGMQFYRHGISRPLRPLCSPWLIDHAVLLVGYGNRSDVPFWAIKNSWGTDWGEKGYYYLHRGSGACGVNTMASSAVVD
The experiment in a line: Inhibition of human Cathepsin F.

In assay [13] the target is T2, Neutrophil elastase (Homo sapiens, UniProt P08246).
T2 sequence (P08246 whole entry): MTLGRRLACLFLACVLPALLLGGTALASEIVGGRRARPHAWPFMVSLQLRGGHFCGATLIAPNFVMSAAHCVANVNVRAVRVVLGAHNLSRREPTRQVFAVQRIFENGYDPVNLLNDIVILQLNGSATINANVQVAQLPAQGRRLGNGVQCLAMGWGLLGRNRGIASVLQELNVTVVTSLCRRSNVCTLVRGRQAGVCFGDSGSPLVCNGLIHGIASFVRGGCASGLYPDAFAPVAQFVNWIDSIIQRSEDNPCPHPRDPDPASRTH
The experiment in a line: Inhibition of human Neutrophil elastase 2.

Assay [14] addresses T3, Cathepsin L2 (Homo sapiens, UniProt O60911).
T3 sequence (O60911 whole entry): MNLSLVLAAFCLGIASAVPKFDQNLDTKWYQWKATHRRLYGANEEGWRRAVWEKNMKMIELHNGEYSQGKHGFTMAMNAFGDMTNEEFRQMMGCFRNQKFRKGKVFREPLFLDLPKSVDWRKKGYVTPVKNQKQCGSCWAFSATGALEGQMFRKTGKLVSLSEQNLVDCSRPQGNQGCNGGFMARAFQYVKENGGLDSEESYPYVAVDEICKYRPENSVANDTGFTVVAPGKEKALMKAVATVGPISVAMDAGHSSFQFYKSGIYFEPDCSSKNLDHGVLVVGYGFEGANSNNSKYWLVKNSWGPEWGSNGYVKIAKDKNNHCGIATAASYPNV
The experiment in a line: Inhibition of human Cathepsin V.

The target in assay [15] is Serine protease 1 (Homo sapiens, UniProt P07477). Briefly: Inhibition of human Trypsin activity.
Assay [16] has as its target Chymotrypsin-like elastase family member 1 (Homo sapiens, UniProt Q9UNI1). Briefly: Inhibition of human Pancreatic elastase 1.
Assay [17] has as its target T4, Chymase (Homo sapiens, UniProt P23946).
T4 sequence (P23946 whole entry): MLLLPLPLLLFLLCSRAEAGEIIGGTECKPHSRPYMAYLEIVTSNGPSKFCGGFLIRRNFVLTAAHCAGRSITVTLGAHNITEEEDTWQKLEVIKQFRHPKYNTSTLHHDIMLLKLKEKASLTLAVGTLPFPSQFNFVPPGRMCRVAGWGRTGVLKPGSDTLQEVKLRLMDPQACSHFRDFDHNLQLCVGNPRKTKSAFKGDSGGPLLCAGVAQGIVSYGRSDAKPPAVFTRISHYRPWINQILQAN
Briefly: Inhibition of human Chymase.

Assay [18] concerns the target Cathepsin B (Homo sapiens, UniProt P07858). Briefly: Inhibition of human Cathepsin B.
The target in assay [19] is T5, Cathepsin K (Homo sapiens, UniProt P43235).
T5 sequence (P43235 whole entry): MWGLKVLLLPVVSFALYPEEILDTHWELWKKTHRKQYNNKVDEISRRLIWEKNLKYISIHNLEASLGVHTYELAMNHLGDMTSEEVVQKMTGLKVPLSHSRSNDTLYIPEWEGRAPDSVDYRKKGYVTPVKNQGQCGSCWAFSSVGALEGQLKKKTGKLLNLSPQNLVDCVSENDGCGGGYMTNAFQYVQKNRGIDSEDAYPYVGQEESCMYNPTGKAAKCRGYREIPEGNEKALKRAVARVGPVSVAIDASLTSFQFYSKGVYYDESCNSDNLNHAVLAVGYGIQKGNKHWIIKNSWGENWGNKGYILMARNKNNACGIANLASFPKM
Briefly: Inhibition of human Cathepsin K.

Chain of Procathepsin L (P07711 whole entry): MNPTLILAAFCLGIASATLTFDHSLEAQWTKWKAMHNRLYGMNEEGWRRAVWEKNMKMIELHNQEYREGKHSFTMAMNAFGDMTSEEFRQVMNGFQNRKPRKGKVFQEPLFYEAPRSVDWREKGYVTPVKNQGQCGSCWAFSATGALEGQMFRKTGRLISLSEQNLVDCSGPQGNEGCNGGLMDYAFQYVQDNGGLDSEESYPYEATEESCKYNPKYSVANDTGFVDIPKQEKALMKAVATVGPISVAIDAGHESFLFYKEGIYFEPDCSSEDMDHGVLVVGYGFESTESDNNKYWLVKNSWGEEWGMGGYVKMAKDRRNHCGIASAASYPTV
Chain of Cathepsin S (P25774 whole entry): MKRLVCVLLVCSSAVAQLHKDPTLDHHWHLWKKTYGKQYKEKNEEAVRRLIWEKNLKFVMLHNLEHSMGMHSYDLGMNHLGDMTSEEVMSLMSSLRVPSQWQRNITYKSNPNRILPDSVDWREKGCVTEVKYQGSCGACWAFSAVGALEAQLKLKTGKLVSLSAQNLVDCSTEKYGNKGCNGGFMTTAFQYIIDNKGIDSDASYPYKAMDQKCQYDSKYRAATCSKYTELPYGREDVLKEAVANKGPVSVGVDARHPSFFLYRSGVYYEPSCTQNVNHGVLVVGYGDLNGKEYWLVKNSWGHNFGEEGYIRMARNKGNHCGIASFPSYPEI
Chain of Chymotrypsin-like elastase family member 1 (Q9UNI1 whole entry): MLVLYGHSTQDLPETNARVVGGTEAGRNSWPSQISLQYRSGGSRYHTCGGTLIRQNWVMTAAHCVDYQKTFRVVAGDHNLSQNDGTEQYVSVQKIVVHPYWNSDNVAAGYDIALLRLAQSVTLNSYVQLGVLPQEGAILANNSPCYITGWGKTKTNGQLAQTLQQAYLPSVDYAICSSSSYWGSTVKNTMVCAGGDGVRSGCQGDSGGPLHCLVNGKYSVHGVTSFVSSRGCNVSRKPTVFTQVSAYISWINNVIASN
Chain of Serine protease 1 (P07477 whole entry): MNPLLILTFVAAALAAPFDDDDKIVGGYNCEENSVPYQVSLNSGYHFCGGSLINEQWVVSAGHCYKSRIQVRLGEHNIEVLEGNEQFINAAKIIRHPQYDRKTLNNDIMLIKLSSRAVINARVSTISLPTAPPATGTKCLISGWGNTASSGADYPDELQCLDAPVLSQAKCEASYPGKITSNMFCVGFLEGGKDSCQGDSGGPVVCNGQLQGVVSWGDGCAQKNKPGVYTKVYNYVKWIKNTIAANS

For orientation: pKi means the negative decadic logarithm of the Ki, by convention in mol/L. Broadly, the pEC50 is the negative decadic logarithm of the EC50, by convention in mol/L. For the molecule `COc1ccc2c(O[C@@H]3C[C@H]4C(=O)N[C@]5(C(=O)O)C[C@H]5/C=C\CCCCC[C@H](NC(=O)OC5CCCC5)C(=O)N4C3)cc(-c3csc(NC(C)C)n3)nc2c1` [CILUPREVIR], the negative-log Ki (pKi) is 8.15 in assay [1], 9.09 in [3], 9.52 in [4] and 7.21 in assay [7]. Also, the negative logarithm of the EC50 (pEC50) in assay [2] was 7.57; in assay [5], 7.77; in [6], 8.52; in assay [8], 4.30.

As a reminder, the pIC50 is −log10 of the IC50, conventionally taken in molar units. As to `CCC[C@H](NC(=O)[C@@H]1[C@H]2CCC[C@H]2CN1C(=O)[C@@H](NC(=O)[C@@H](NC(=O)c1cnccn1)C1CCCCC1)C(C)(C)C)C(=O)C(=O)NC1CC1` [TELAPREVIR], the pKi was 7.27 in [1], 6.89 in assay [3], 7.03 in [4] and 7.38 in assay [7]. The pEC50 in [2] was 6.41; in [5] it was 5.07; in [6], 5.96; in assay [8], under 4.30. Besides, the pIC50 in assay [9] was 5.46; in assay [10] it was 5.52; in assay [11] it was 6.52; in assay [12], under 5.00; in [13] it was 5.10; in assay [14], 5.87. Moreover, the negative-log IC50 (pIC50) was under 5.00 in assay [15]; 7.52 in assay [16]; 7.59 in [17]; 5.36 in assay [18]; 6.20 in [19].

Consider `CC(C)(C)NC(=O)N[C@H](C(=O)N1C[C@H]2[C@@H]([C@H]1C(=O)NC(CC1CCC1)C(=O)C(N)=O)C2(C)C)C(C)(C)C` (some centres undefined) [BOCEPREVIR], for which the pKi in assay [1] is 7.60; in assay [3], 7.68; in [4] it was 7.55; in [7], 7.68. In addition, the pEC50 in assay [2] is 6.77; in assay [5], 5.93; in assay [6], 6.32; in [8] it was under 4.30. The pIC50 in assay [9] was 6.12; in assay [11], 6.92; in [12], 5.96; in assay [13], under 5.00; in assay [14], 7.12; in assay [16], under 5.00. Further, the pIC50 was 7.49 in [17], under 5.48 in assay [18] and 7.40 in assay [19].
